Among the data in ChEMBL document CHEMBL4765392, “Development of coumarine derivatives as potent anti-filovirus entry inhibitors targeting viral glycoprotein” (Eur J Med Chem, 2020) are IC50, CC50 and selectivity ratio values, retold here.

Structures are written as SMILES.

Series [1] in a line: Inhibition of envelope glycoprotein in HIV pseudotyped Zaire Ebolavirus infected in human A549 cells assessed as reduction in virus entry measured after 48 hrs by luciferase reporter gene assay. The format is cell-based. Conditions: A549, 48 h. The method in brief: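 A549 cells (5000/well, seeded 24 h prior) incubated 48 h with 3-fold serial compound dilutions premixed with HIV-backbone luciferase pseudovirions bearing EBOV GP. Entry quantified by luciferase signal, normalized to virus-alone cells. IC50 from logistic regression of dose-response curves.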
A general note: Reporter assays use an easily measured gene product as a stand-in for the process of interest.

Series [2] is described as follows: Cytotoxicity against human A549 cells assessed as reduction in cell viability by Celltiter-Glo assay. The series is classed as cell-based. The method in brief: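 Low-passage A549 cells seeded at 5000/well 24 h ahead, then exposed for 48 h to 3-fold serial compound dilutions in fresh media without virus. Viability read by CellTiter-Glo luminescence and normalized to medium-only cells. CC50 from logistic regression fit of dose-response curves.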

The subject of series [3] is envelope glycoprotein of Zaire Ebolavirus. Description: Selectivity index, ratio of CC50 for human A549 cells to IC50 for inhibition of envelope glycoprotein in HIV pseudotyped Zaire Ebolavirus infected in human A549 cells assessed as reduction in virus entry. Conditions: read-out: Ratio CC50/IC50. The format is toxicity, cell-based. The method in brief: (§1)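 IC50 wells also got HIV luciferase pseudovirions bearing MARV GP or EBOV GP, read by luciferase. CC50 wells got fresh media, read by CellTiter-Glo. Both values come from logistic dose-response fits, and the index is CC50 divided by IC50.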

The test system of series [4] is envelope glycoprotein of Marburgvirus. Description: Selectivity index, ratio of CC50 for human A549 cells to IC50 for inhibition of envelope glycoprotein in HIV pseudotyped Marburgvirus infected in human A549 cells assessed as reduction in virus entry. The series is classed as toxicity, cell-based. Conditions: read-out: Ratio CC50/IC50. The method in brief:
as §1

A word on the IC50: it is the concentration that gives 50% inhibition. A word on the CC50: it is the concentration that lowers cell viability or growth by half.

As to `Cc1cc(=O)oc2cc(OCC(O)CN3CCC(C(N)=O)CC3)ccc12` (stereo unspecified), the IC50 in series [1] came out at 9.3 µM. Besides, the 50% cytotoxic concentration (CC50) in series [2] was more than 100 µM. Besides, the figures for the selectivity ratio in series [3] and in series [4] were more than 10.8 and 12, respectively.
Turning to `Cc1c(Cc2ccccc2)c(=O)oc2cc(OCC(O)CN3CCC(C(N)=O)CC3)ccc12` (stereo unspecified), the IC50 in series [1] amounted to 3.4 µM. Further, the CC50 in series [2] was more than 100 µM. Moreover, the selectivity ratio in series [3] is more than 29.4; in series [4] it was 3.4.
For `Cc1c(Cc2ccc(F)cc2F)c(=O)oc2cc(OCC(O)CN3CCC(C(N)=O)CC3)ccc12` (stereo unspecified) the same measures were 1.2 µM, more than 100 µM, more than 81.1 and 23.6.
For `Cc1c(Cc2ccc(-c3ccc(Cl)cc3)cc2)c(=O)oc2cc(OCC(O)CN3CCC(C(N)=O)CC3)ccc12` (stereo unspecified) the same measures were 1.4 µM, 32.9 µM, 22.9 and 31.8.
For `Cc1c(Cc2ccccc2)c(=O)oc2cc(OCC(O)CNCc3cccs3)ccc12` (stereo unspecified) the same measures were 3.5 µM, 87.3 µM, 24.9 and 24.9.
Consider `Cc1cc(F)ccc1Cc1c(C)c2ccc(OCC(O)CN3CCC(C(N)=O)CC3)cc2oc1=O` (stereo unspecified), for which, in series [1], the IC50 is 1.2 µM. Besides, the CC50 in series [2] is more than 100 µM. Besides, the selectivity ratio in series [3] was more than 81.1; in series [4] it was 33.3.
For `Cc1c(Cc2ccccc2C(F)(F)F)c(=O)oc2cc(OCC(O)CN3CCC(C(N)=O)CC3)ccc12` (stereo unspecified) the same measures were 1.6 µM, more than 100 µM, more than 63.8 and 33.
`Cc1c(Cc2ccccc2)c(=O)oc2cc(OCC(O)CNCC3CC3)ccc12` (stereo unspecified): the IC50 in series [1] came out at 3 µM. Moreover, in series [2], the cytotoxic concentration (CC50) is more than 100 µM. Moreover, the selectivity ratio in series [3] is more than 33.3; in series [4] it was 31.6.
Consider `Cc1c(Cc2ccccc2)c(=O)oc2cc(OCC(O)CNc3ccc(Br)cc3)ccc12` (stereo unspecified), for which the IC50 in series [1] is more than 100 µM. Further, in series [2], the CC50 was more than 100 µM. Further, in series [4], the selectivity ratio came out at 1.
Turning to `Cc1c(Cc2ccccc2)c(=O)oc2cc(OCC(O)CNc3nc4ccccc4[nH]3)ccc12` (stereo unspecified), the IC50 in series [1] is more than 100 µM. Moreover, in series [2], the CC50 was more than 100 µM. Further, the selectivity ratio in series [4] was found to be 1.
For `Cc1c(Cc2ccccc2)c(=O)oc2cc(OCC(O)CNCCc3cccnc3)ccc12` (stereo unspecified), the IC50 in series [1] came out at 1.3 µM. The CC50 in series [2] was 27.4 µM. The selectivity ratio came out at 20.5 in series [3] and 16.4 in series [4].
On the same counts, the results for `Cc1c(Cc2ccccc2)c(=O)oc2cc(OCC(O)CNC3CCOCC3)ccc12` (stereo unspecified) are 2.2 µM, 38.2 µM, 17.4 and 17.1.
For `Cc1c(Cc2ccccc2)c(=O)oc2cc(OCC(O)CNCc3ccccc3)ccc12` (stereo unspecified) the same measures were 1.3 µM, more than 100 µM, more than 75 and 45.5.
For `Cc1c(Cc2ccc(-c3ccc(F)cc3)cc2)c(=O)oc2cc(OCC(O)CN3CCC(C(N)=O)CC3)ccc12` (stereo unspecified) the same measures were 1.5 µM, 19.3 µM, 13.1 and 18.1.
With `Cc1c(Cc2ccc(Cl)cc2)c(=O)oc2cc(OCC(O)CN3CCC(C(N)=O)CC3)ccc12` (stereo unspecified), in series [1], the IC50 stood at 2.5 µM. Further, the CC50 in series [2] came out at 40 µM. Besides, the selectivity ratio in series [3] turned out to be 16.3; in series [4], 13.8.
For the molecule `Cc1c(Cc2ccc(F)cc2Cl)c(=O)oc2cc(OCC(O)CN3CCC(C(N)=O)CC3)ccc12` (stereo unspecified), the half-inhibitory concentration (IC50) in series [1] stood at 3.1 µM. For the same molecule, the half-maximal cytotoxic concentration (CC50) in series [2] was determined as 90.8 µM. The results for the selectivity ratio in series [3] and in series [4] were 29 and 7.7, respectively.
On the same counts, the results for `Cc1c(Cc2ccc(F)cc2)c(=O)oc2cc(OCC(O)CN3CCC(C(N)=O)CC3)ccc12` (stereo unspecified) are 1.1 µM, 89.3 µM, 78.8 and 83.7.
For `Cc1c(Cc2ccccc2)c(=O)oc2cc(OCC(O)CNCCCO)ccc12` (stereo unspecified) the same measures were 8.9 µM, 53.4 µM, 6 and 6.3.
For `Cc1c(Cc2ccc(C(F)(F)F)cc2)c(=O)oc2cc(OCC(O)CN3CCC(C(N)=O)CC3)ccc12` (stereo unspecified), in series [1], the half-inhibitory concentration (IC50) is 1.1 µM. The CC50 in series [2] is 89.3 µM. The selectivity ratio is 78.8 in series [3] and 83.7 in series [4].
Consider `COc1ccccc1-c1ccc(Cc2c(C)c3ccc(OCC(O)CN4CCC(C(N)=O)CC4)cc3oc2=O)cc1` (stereo unspecified), for which the IC50 in series [1] came out at 1.5 µM. In addition, the CC50 in series [2] worked out at 91.6 µM. Also, the selectivity ratio in series [4] came out at 30.
Turning to `Cc1noc(C)c1-c1ccc(Cc2c(C)c3ccc(OCC(O)CN4CCC(C(N)=O)CC4)cc3oc2=O)cc1` (stereo unspecified), the half-inhibitory concentration (IC50) in series [1] came to 5.2 µM. The CC50 in series [2] worked out at 36.9 µM. Moreover, the figures for the selectivity ratio in series [3] and in series [4] were 7.1 and 11.4, respectively.
For `Cc1c(Cc2ccccc2)c(=O)oc2cc(OCC(O)CNCCc3ccncc3)ccc12` (stereo unspecified) the same measures were 0.9 µM, more than 100 µM, more than 111 and 36.6.
For `Cc1c(Cc2cccc3ccccc23)c(=O)oc2cc(OCC(O)CN3CCC(C(N)=O)CC3)ccc12` (stereo unspecified) the same measures were 1.5 µM, 42.4 µM, 28.5 and 36.6.
On to `Cc1c(Cc2ccccc2)c(=O)oc2cc(OCC(O)CNc3ccccc3)ccc12` (stereo unspecified), for which the IC50 in series [1] was more than 100 µM. Besides, the CC50 in series [2] is more than 100 µM. Further, in series [4], the selectivity ratio worked out at 1.
Regarding `Cc1c(Cc2cccc(F)c2)c(=O)oc2cc(OCC(O)CN3CCC(C(N)=O)CC3)ccc12` (stereo unspecified), the IC50 in series [1] came to 1.6 µM. The CC50 in series [2] stood at 53.3 µM. In addition, the values for the selectivity ratio in series [3] and in series [4] were 34 and 22.5, respectively.
On the same counts, the results for `Cc1c(Cc2ccc(OC(F)(F)F)cc2)c(=O)oc2cc(OCC(O)CN3CCC(C(N)=O)CC3)ccc12` (stereo unspecified) are 0.5 µM, 68.2 µM, 136 and 56.8.
For `Cc1c(Cc2ccc(-c3ccccc3)cc2)c(=O)oc2cc(OCC(O)CN3CCC(C(N)=O)CC3)ccc12` (stereo unspecified) the same measures were 0.7 µM, more than 100 µM, more than 143 and 111.
For `Cc1c(Cc2ccccc2)c(=O)oc2cc(OCC(O)CNc3cc([N+](=O)[O-])ccc3O)ccc12` (stereo unspecified) the same measures were 81.3 µM, more than 100 µM, 12 and 1.
Take `Cc1c(Cc2ccc(Br)cc2)c(=O)oc2cc(OCC(O)CN3CCC(C(N)=O)CC3)ccc12` (stereo unspecified): the IC50 in series [1] is 0.9 µM. In addition, the CC50 in series [2] is more than 100 µM. Besides, the selectivity ratio in series [3] is more than 111; in series [4], 85.7.
For `Cc1c(Cc2ccccc2)c(=O)oc2cc(OCC(O)CNCCc3ccccn3)ccc12` (stereo unspecified) the same measures were 3.6 µM, 54.9 µM, 15.6 and 9.3.
On the same counts, the results for `C#CCNCC(O)COc1ccc2c(C)c(Cc3ccccc3)c(=O)oc2c1` (stereo unspecified) are 5.9 µM, 95.5 µM, 16.1 and 17.2.
For the molecule `Cc1c(Cc2ccccc2)c(=O)oc2cc(OCC(O)CNCCCCCCO)ccc12` (stereo unspecified), the half-inhibitory concentration (IC50) in series [1] was 1 µM. Besides, the CC50 in series [2] was 40.3 µM. Further, in series [4], the selectivity ratio was 16.6.
Take `Cc1ccc2nc(NCC(O)COc3ccc4c(C)c(Cc5ccccc5)c(=O)oc4c3)sc2c1` (stereo unspecified): the IC50 in series [1] came to 10.2 µM. Also, in series [2], the CC50 was more than 100 µM. Further, the selectivity ratio was more than 9.8 in series [3] and 11.3 in series [4].
For `Cc1c(Cc2ccc(C(C)(C)C)cc2)c(=O)oc2cc(OCC(O)CN3CCC(C(N)=O)CC3)ccc12` (stereo unspecified) the same measures were 11.7 µM, 14.7 µM, 1.3 and 2.5.
For `COC(=O)c1ccc(Cc2c(C)c3ccc(OCC(O)CN4CCC(C(N)=O)CC4)cc3oc2=O)cc1` (stereo unspecified) the same measures were 7.5 µM, more than 100 µM, more than 13.3 and 11.
For `COc1ccc(Cc2c(C)c3ccc(OCC(O)CN4CCC(C(N)=O)CC4)cc3oc2=O)c(Br)c1` (stereo unspecified) the same measures were 2.5 µM, 44.4 µM, 18 and 8.6.
For `Cc1c(Cc2ccccc2)c(=O)oc2cc(OCC(O)CNc3nccs3)ccc12` (stereo unspecified), the IC50 in series [1] came out at 2.1 µM. Further, the CC50 in series [2] stood at 93 µM. For the same molecule, the selectivity ratio in series [3] stood at 44.3; in series [4], 33.2.
Turning to `Cc1c(Cc2ccccc2)c(=O)oc2cc(OCC(O)CNn3ccnn3)ccc12` (stereo unspecified), the IC50 in series [1] is more than 100 µM. In addition, in series [2], the CC50 is more than 100 µM. For the same molecule, in series [4], the selectivity ratio came to 1.
